Three compounds from ChEMBL document CHEMBL3232976, “Investigation of the cytotoxic, genotoxic, and apoptosis-inducing effects of estragole isolated from fennel (Foeniculum vulgare)” (J Nat Prod, 2014) can be followed below.

The test system of data set [1] is HepG2. The data set is described as follows: Induction of early apoptosis in human HepG2 cells assessed as decrease mitochondrial membrane potential at 0.5 uM after 4 hrs by JC-1 staining relative to control. Also on record: scale not given: the % may be the effect or the level left. It is filed as functional. Summed up:
(§1)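 Cells seeded 48 h before a 4 h exposure; 0.5 μM valinomycin for 4 h as depolarizing positive control. Stained with JC-1 plus DAPI (necrotic cells), read by automated fluorescence image cytometry. Depolarization seen as a fall in red/green ratio; gated as % depolarized cells. Three independent experiments, mean ± SEM.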

For data set [2], the system named is HepG2. The data set is described as follows: Induction of late apoptosis in human HepG2 cells assessed as induction of DNA fragmentation at 1 uM after 4 hrs by […] relative to control. Type of data set: functional. A digest of the protocol: (§2)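 Cells seeded 48 h before a 4 h exposure; 1 μM staurosporine positive control. Cells permeabilized with ethanol, washed to remove low-molecular-weight DNA, stained with DAPI, and DNA content read by automated image cytometry. Result as % sub-G1 cells below a manually set G1/G0 peak. Three independent experiments, mean ± SEM.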

The subject of data set [3] is HepG2. The data set is described as follows: Cytotoxicity against human HepG2 cells assessed as cell viability at 42.28 ug/ml after 4 hrs by MTT assay relative to control. The following applies: HepG2, 4 h, read-out: Activity. Type of data set: functional. Summed up:
(§3)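 HepG2 seeded at 1 × 10^5 cells/well in phenol red-free MEM, grown 24 h, then exposed 4 h to eight concentrations (dissolved in MEM; 2% Triton X100 positive control). MTT 1 mg/mL added for 2 h at 37 °C, formazan dissolved in 2-propanol, A570 minus A650. Viability as % of untreated controls; three independent experiments, mean ± SEM.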

The test system of data set [4] is HepG2. The data set is described as follows: Cytotoxicity against human HepG2 cells assessed as cell viability at 21.14 ug/ml after 4 hrs by MTT assay relative to control. The following applies: HepG2, 4 h, read-out: Activity. Type of data set: functional. Summed up:
as §3

Data set [5] has as its system HepG2. The data set is described as follows: Cytotoxicity against human HepG2 cells assessed as cell viability at 10.57 ug/ml after 4 hrs by MTT assay relative to control. Type of data set: functional. The following applies: HepG2, 4 h, read-out: Activity. Summed up:
as §3

The test system of data set [6] is HepG2. The data set is described as follows: Cytotoxicity against human HepG2 cells assessed as cell viability at 5.28 ug/ml after 4 hrs by MTT assay relative to control. It is filed as functional. The following applies: HepG2, 4 h, read-out: Activity. Summed up: as §3
For data set [7], the system named is HepG2. The data set is described as follows: Cytotoxicity against human HepG2 cells assessed as cell viability at 2.64 ug/ml after 4 hrs by MTT assay relative to control. Type of data set: functional. The following applies: HepG2, 4 h, read-out: Activity. A digest of the protocol:
as §3

Data set [8] has as its system HepG2. The data set is described as follows: Cytotoxicity against human HepG2 cells assessed as cell viability at 1.32 ug/ml after 4 hrs by MTT assay relative to control. The following applies: HepG2, 4 h, read-out: Activity. Type of data set: functional. Summed up:
as §3

Data set [9] has as its system HepG2. The data set is described as follows: Cytotoxicity against human HepG2 cells assessed as cell viability at 0.67 ug/ml after 4 hrs by MTT assay relative to control. Type of data set: functional. The following applies: HepG2, 4 h, read-out: Activity. A digest of the protocol:
as §3

Data set [10] concerns HepG2. Description: Cytotoxicity against human HepG2 cells assessed as cell viability at 84.55 ug/ml after 4 hrs by trypan blue dye exclusion assay relative to control. The following applies: HepG2, 4 h, read-out: Activity. It is filed as functional. A digest of the protocol: (§4)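 Cells seeded at 5 × 10^5/well, grown 24 h, then exposed 4 h to the three highest MTT-tested concentrations. Trypan blue exclusion read on an automated cell counter, unstained cells counted as viable. Viability as % of total cells; three independent experiments, mean ± SEM.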

The subject of data set [11] is HepG2. Description: Cytotoxicity against human HepG2 cells assessed as cell viability at 42.28 ug/ml after 4 hrs by trypan blue dye exclusion assay relative to control. The note with it: HepG2, 4 h, read-out: Activity. It is filed as functional. Summed up:
as §4

Data set [12] deals with HepG2. Description: Cytotoxicity against human HepG2 cells assessed as cell viability at 21.14 ug/ml after 4 hrs by trypan blue dye exclusion assay relative to control. It is filed as functional. The note with it: HepG2, 4 h, read-out: Activity. Summed up: as §4
The subject of data set [13] is HepG2. The data set is described as follows: Cytotoxicity against human HepG2 cells assessed as cell viability at 84.55 ug/ml after 4 hrs by AO/DAPI double staining relative to control. It is filed as functional. The note with it: HepG2, 4 h, read-out: Activity. A digest of the protocol: (§5)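 Cells seeded at 5 × 10^5/well, grown 24 h, exposed 4 h to the three highest MTT-tested concentrations. Cell suspension loaded into cassettes coated with acridine orange (all cells) and DAPI (nonviable cells), then counted by automated fluorescence image analysis. Viability as % of total cells; three independent experiments, mean ± SEM.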

For data set [14], the system named is HepG2. Description: Cytotoxicity against human HepG2 cells assessed as cell viability at 42.28 ug/ml after 4 hrs by AO/DAPI double staining relative to control. It is filed as functional. The following applies: HepG2, 4 h, read-out: Activity. Summed up:
as §5

Data set [15] deals with HepG2. The data set is described as follows: Cytotoxicity against human HepG2 cells assessed as cell viability at 21.14 ug/ml after 4 hrs by AO/DAPI double staining relative to control. Type of data set: functional. The note with it: HepG2, 4 h, read-out: Activity. Summed up: as §5
The subject of data set [16] is HepG2. Description: Induction of early apoptosis in human HepG2 cells assessed as decrease mitochondrial membrane potential at 84.55 ug/ml after 4 hrs by JC-1 staining relative to control. It is filed as functional. On the set-up: scale not given: the % may be the effect or the level left. Summed up:
as §1

The test system of data set [17] is HepG2. Description: Induction of early apoptosis in human HepG2 cells assessed as decrease mitochondrial membrane potential at 42.28 ug/ml after 4 hrs by JC-1 staining relative to control. On the set-up: scale not given: the % may be the effect or the level left. It is filed as functional. Summed up:
as §1

For data set [18], the system named is HepG2. Description: Induction of early apoptosis in human HepG2 cells assessed as decrease mitochondrial membrane potential at 21.14 ug/ml after 4 hrs by JC-1 staining relative to control. Type of data set: functional. Also on record: scale not given: the % may be the effect or the level left. A digest of the protocol: as §1
Data set [19] concerns HepG2. Description: Induction of late apoptosis in human HepG2 cells assessed as induction of DNA fragmentation at 84.55 ug/ml after 4 hrs by […] relative to control. Type of data set: functional. Summed up:
as §2

Data set [20] concerns HepG2. The data set is described as follows: Induction of late apoptosis in human HepG2 cells assessed as induction of DNA fragmentation at 42.28 ug/ml after 4 hrs by […] relative to control. Type of data set: functional. Summed up: as §2
Data set [21] has as its system HepG2. Description: Induction of late apoptosis in human HepG2 cells assessed as induction of DNA fragmentation at 21.14 ug/ml after 4 hrs by […] relative to control. It is filed as functional. Summed up: as §2
Data set [22] has as its system HepG2. The data set is described as follows: Cytotoxicity against human HepG2 cells assessed as cell viability at 84.55 ug/ml after 4 hrs by MTT assay relative to control. Type of data set: functional. The note with it: HepG2, 4 h, read-out: Activity. A digest of the protocol: as §3
For data set [23], the system named is HepG2. Description: Genotoxicity in human HepG2 cells assessed as DNA strand-breakage at 84.55 ug/ml after 4 hrs by alkaline comet assay. The following applies: hepg2, 4 h.
The test system of data set [24] is HepG2. The data set is described as follows: Genotoxicity in human HepG2 cells assessed as DNA strand-breakage at 42.28 ug/ml after 4 hrs by alkaline comet assay. The following applies: hepg2, 4 h.
The test system of data set [25] is HepG2. Description: Genotoxicity in human HepG2 cells assessed as DNA strand-breakage at 21.14 ug/ml after 4 hrs by alkaline comet assay. The note with it: hepg2, 4 h.

Turning to `CC(C)[C@@H]1NC(=O)[C@H](C)OC(=O)[C@@H](C(C)C)NC(=O)[C@@H](C(C)C)OC(=O)[C@H](C(C)C)NC(=O)[C@H](C)OC(=O)[C@@H](C(C)C)NC(=O)[C@@H](C(C)C)OC(=O)[C@H](C(C)C)NC(=O)[C@H](C)OC(=O)[C@@H](C(C)C)NC(=O)[C@@H](C(C)C)OC1=O` [VALINOMYCIN], the Activity in [1] is 40.3%.
`CN[C@@H]1C[C@H]2O[C@@](C)([C@@H]1OC)n1c3ccccc3c3c4c(c5c6ccccc6n2c5c31)C(=O)NC4` [STAUROSPORINE]: the Activity in [2] stood at 21.1%.
`C=CCc1ccc(OC)cc1` [ESTRAGOLE]: the viability at 42.28 µg/mL in data set [3] was found to be 108%; in [11] it was 93.3%; in data set [14] it was 91.7%. Besides, the viability at 21.14 µg/mL in data set [4] came out at 110%; in [12], 92.7%; in data set [15], 90.9%. For the same compound, in [5], the viability at 10.57 µg/mL came to 117%. In addition, the viability at 5.28 µg/mL in data set [6] was 104%. The viability at 2.64 µg/mL in [7] came out at 101%. Also, the viability at 1.32 µg/mL in data set [8] turned out to be 94.8%. Moreover, the viability at 0.67 µg/mL in [9] was found to be 106%. Besides, the viability at 84.55 µg/mL was determined as 85% in data set [10], 90.2% in data set [13] and 103% in [22]. The Activity was 13.2% in data set [16]; 12.3% in data set [17]; 15.9% in [18]; 4.9% in data set [19]; 3.7% in data set [20]; 3.4% in [21]. Also, the Activity entry in [23], in data set [24] and in data set [25] was “Non-toxic” each time.
